Compound activity from PubChem.
ERa coact pot – ER-alpha (human) coactivator binding potentiation | TR-FRET ERalpha-LBD/SRC-Cy5 coactivator binding, 2 h; 100 = basal binding, no effect | coactivator binding (% of control), % at 25.6 µM | 86,000 tested, 1.3% active; in the data active means activity above about 200%;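 further: binding measured in presence of low estradiol as agonist stimulus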
ERa SRC1 inh – blocks coactivator binding to human estrogen receptor alpha; inhibition, % at 25.6 µM; TR-FRET ER-alpha LBD / SRC-1 peptide, estradiol-bound; 86,000 tested, 1.7% active; in the data active means inhibition above about 50%
ERb coact inh – ER-beta (human) coactivator binding inhibition; Q92731; TR-FRET ER-beta LBD / SRC1-Cy5 peptide binding; receptor agonist-loaded with 1 µM estradiol; inhibition, % at 25.6 µM; 86,000 tested, 1.3% active; AID 633;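 active means compounds whose percent inhibition of the receptor-coactivator binding signal exceeds about 50% in the single-dose screen, limit read from the data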
Rev-RRE block – inhibitors of HIV-1 Rev-RRE RNA interaction; Rev peptide-RRE RNA binding, FRET; inhibition, % at 8 µM; 97,000 tested, 0.79% active; AID 704;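 active means inhibition above the screen-wide mean plus 3 SD, cut at about 35% in these data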
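Test system – labelled RRE RNA duplex and labelled Rev peptide · Reagent – labelled Rev peptide · Doses – one concentration, 8 µM nominal · Incubation – 5 + 15 min at 25 °C · Signal – FRET fluorescence readout · Read-out basis – % inhibition of FRET ratio versus controls · Control set – DMSO wells as 0% and neomycin B wells as 100% inhibition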
sEH activator – soluble epoxide hydrolase (human) activation; purified human sEH enzymatic activity, activator screen; 91,000 tested, 0.04% active; activation, % at 2 µM; in the data active means activation above about 37%
Target sequence (P34913 whole entry, looked up): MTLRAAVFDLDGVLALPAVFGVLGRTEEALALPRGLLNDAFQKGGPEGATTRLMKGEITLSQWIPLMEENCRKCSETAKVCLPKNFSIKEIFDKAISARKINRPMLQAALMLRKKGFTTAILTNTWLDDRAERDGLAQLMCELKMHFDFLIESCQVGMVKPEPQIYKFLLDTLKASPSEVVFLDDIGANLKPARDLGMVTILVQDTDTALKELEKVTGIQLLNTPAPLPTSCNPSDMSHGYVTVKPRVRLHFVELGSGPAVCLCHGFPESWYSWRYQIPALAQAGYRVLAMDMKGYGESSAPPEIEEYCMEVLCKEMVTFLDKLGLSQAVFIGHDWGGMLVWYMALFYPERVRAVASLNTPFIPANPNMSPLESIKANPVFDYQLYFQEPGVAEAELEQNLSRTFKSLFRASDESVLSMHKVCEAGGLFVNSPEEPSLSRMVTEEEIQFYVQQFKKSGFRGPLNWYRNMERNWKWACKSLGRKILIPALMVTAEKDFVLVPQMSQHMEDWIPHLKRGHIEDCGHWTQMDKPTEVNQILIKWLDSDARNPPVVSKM
sEH inh – soluble epoxide hydrolase (human) inhibition. P34913. recombinant human sEH enzymatic activity assay. inhibition, % at 2 µM. 91,000 tested, 0.34% active. AID 707; in the data active means inhibition above about 80%
A number is an active result; - = inactive; . = no result given; [ ] = remark or other dose. Rows were chosen to be rich in hits. Some 3.5% of all compounds tested hit in one or more screens of this group.

SMILES | ERa coact pot | ERa SRC1 inh | ERb coact inh | Rev-RRE block | sEH activator | sEH inh
CSc1nc2sc3c(c2c2nnnn12)CCCC3 | - | - | - | - | - | -
CCOC(=O)C1=C(C)NC(=O)C(C(N)=O)C12CCCC2 (configuration not stated) | - | - | - | - | - | -
Cc1nn(Cc2ccc(C(=O)Nc3ccc(C(=O)OC(C)C)cc3)o2)c(C)c1Cl | - | - | - | - | - | -
CCCN1CCC2(CC1)C(C#N)=C(N)Oc1c2sc2nc(C)cc(C)c12 | . | . | . | 50.1 | - | -
CC(C)(C)NC(=O)CSc1nc(O)cc(=O)n1-c1ccccc1F | - | - | - | 53 | . | .
Cc1nc(SCC(=O)c2cccs2)c2oc3ccccc3c2n1 | - | - | - | - | - | -
CCNC(=O)CSc1ncnc2sccc12 | - | 66[fluorescence artefact?] | - | - | - | -
CSc1nnc2c3ccccc3n(Cc3ccccc3)c2n1 | - | - | - | - | - | -
Cc1ccc(C)c(NC(=S)NC(NC(=O)Cc2cccc3ccccc23)C(Cl)(Cl)Cl)c1 (configuration not stated) | - | 68[fluorescence artefact?] | 69 | - | - | -
COc1cccc(NC(=O)c2nnn(Cc3ccc(Br)cc3F)c2N)c1 | 270 | - | - | . | . | .
CC(NC(=O)NCC1CCCO1)(C(F)(F)F)C(F)(F)F (configuration not stated) | - | - | - | - | - | -
Cc1cc(NC(=O)c2ccc(Cn3nc(C)c(Br)c3C)o2)no1 | - | - | - | - | - | -
COC(=O)c1sccc1NC(=O)Nc1cccc(Cl)c1Cl | . | . | . | - | - | -
COc1ccc(-c2nc(Cn3c(SCc4ccc(F)cc4)nc4ccncc43)c(C)o2)cc1OC | - | - | - | - | - | -
COc1ccccc1-n1c(SCC(=O)NC(C)(C)C)nc(O)cc1=O | - | - | - | - | . | .
O=S(=O)(Nc1nc2ccccc2nc1Nc1ccc2c(c1)OCCO2)c1cccs1 | - | 69.8[fluorescence artefact?] | 71.5[fluorescence artefact?] | . | . | .
COc1ccc(CC(=O)Nc2cccc(-c3nnc(-c4ccccc4)o3)c2)cc1OC | - | - | - | - | - | -
Cc1cc(C)c(NC(=O)CSc2nc3ccc(NC(=O)CSc4nnnn4Cc4ccccc4)cc3s2)c(C)c1 | - | 67.3 | - | - | - | -
C=CCNc1nc2ccccc2nc1NS(=O)(=O)c1cccs1 | - | - | - | - | - | -
Cc1cc(NC(=O)CSc2ncnc3sc4c(c23)CCC(C)C4)no1 (configuration not stated) | 375[fluorescence artefact?] | - | - | . | . | .
COc1cccc(C2CC(c3ccc(F)cc3)Nc3nc(N)nn32)c1 (configuration not stated) | 308 | - | - | - | - | -
COc1ccccc1-c1noc(-c2cccnc2)n1 | - | - | - | - | - | -
CCN1N=C(c2cc(Cl)sc2Cl)CSC1=O | - | - | - | - | - | -
C=CCn1c(COc2ccccc2F)nnc1SCC(=O)NC(=O)NCc1ccco1 | - | 67[fluorescence artefact?] | 54 | . | . | .
NC(=O)CN1N=C(c2cc(Cl)sc2Cl)CSC1=O | - | - | - | - | - | -
SMILES | ERa coact pot | ERa SRC1 inh | ERb coact inh | Rev-RRE block | sEH activator | sEH inh
COc1cc(/C=C(/C#N)c2nc3ccccc3[nH]2)ccc1Oc1ncccc1[N+](=O)[O-] | . | . | . | - | - | -
COc1nc(-c2ccccc2)ccc1-c1noc(-c2cccnc2)n1 | 487[fluorescence artefact?] | - | - | - | - | -
Cn1nc(-c2ccccc2)c2nc3ccccc3nc21 | - | - | - | 92.2[fluorescence artefact?] | - | -
O=C(NCc1ccc(Cl)cc1)c1cc(-c2cccs2)on1 | - | 95 | - | - | . | .
O=C(NNC(=O)c1ccc(SCC2CCCO2)c([N+](=O)[O-])c1)c1ccc(Cl)c([N+](=O)[O-])c1 (configuration not stated) | - | 51.0 | - | - | - | -
Cc1nc(SCC(=O)NCc2ccco2)c2c3c(sc2n1)CCCC3 | - | - | - | - | . | .
COC(=O)c1ccc(-c2ccco2)n1Cc1ccccc1Cl | - | - | - | - | - | -
